Measured values reported in ChEMBL document CHEMBL5338787, “Discovery of Novel Bruton's Tyrosine Kinase PROTACs with Enhanced Selectivity and Cellular Efficacy” (J Med Chem, 2023).
Activity calls are given as the source filed them. No cut-off for these calls is given here.

Assays:
[1] = biological target: T1, Protein cereblon/Tyrosine-protein kinase BTK (Homo sapiens, UniProt Q06187+Q96SW2); test: PROTAC activity at BTK/CRBN protein protein interaction in human Ramos cell assessed as degradation of BTK incubated for 17 hrs measured by Western blot analysis; assay type: cell-based
Summary of the method: (§1)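 Ramos or JeKo-1 cells (2 × 10^6 per well) were exposed for 17 h to 3000–0.15 nM PROTAC in 3-fold steps. Cells were lysed and analysed by western blot, with BTK normalised to β-actin. DC50 and Dmax come from the dose-response; DC50 is the mean ± SD of two independent experiments.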
Target sequence in this assay (Q06187 whole entry): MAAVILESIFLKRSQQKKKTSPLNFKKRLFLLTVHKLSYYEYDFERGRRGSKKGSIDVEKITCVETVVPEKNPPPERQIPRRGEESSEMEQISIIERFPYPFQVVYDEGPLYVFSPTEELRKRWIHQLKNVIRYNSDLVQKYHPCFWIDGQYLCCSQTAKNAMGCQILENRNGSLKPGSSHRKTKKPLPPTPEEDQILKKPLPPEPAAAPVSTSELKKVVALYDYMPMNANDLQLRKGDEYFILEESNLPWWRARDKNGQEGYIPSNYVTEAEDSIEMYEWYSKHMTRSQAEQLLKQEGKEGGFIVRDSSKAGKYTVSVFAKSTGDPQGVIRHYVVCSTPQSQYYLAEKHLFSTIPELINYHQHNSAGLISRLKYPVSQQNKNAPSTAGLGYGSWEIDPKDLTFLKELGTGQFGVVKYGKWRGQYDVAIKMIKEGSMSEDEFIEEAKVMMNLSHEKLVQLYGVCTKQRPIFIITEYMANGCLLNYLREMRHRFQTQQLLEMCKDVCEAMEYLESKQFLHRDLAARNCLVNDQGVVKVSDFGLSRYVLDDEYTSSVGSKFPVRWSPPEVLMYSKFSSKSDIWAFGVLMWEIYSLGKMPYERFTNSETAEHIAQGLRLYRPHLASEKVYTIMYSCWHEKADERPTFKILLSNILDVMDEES
Target sequence in this assay (Q96SW2 whole entry): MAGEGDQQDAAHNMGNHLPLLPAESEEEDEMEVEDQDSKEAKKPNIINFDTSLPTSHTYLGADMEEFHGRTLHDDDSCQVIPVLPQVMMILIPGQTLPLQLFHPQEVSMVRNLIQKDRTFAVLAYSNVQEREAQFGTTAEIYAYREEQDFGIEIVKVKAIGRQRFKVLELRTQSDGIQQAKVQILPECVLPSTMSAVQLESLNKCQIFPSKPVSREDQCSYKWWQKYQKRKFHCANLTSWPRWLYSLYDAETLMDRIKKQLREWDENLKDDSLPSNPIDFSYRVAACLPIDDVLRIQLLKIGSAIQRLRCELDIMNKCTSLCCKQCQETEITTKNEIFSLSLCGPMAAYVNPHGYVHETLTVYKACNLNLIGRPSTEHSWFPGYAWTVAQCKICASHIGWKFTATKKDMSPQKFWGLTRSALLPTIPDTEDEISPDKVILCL

[2] = biological target: T1, Protein cereblon/Tyrosine-protein kinase BTK; test: PROTAC activity at BTK/CRBN protein protein interaction in human Ramos cell assessed as degradation of BTK incubated for 17 hrs measured by Western blot analysis relative to control; assay type: cell-based; summary of the method: as §1
Target sequence in this assay (Q06187 2-659 limits assumed): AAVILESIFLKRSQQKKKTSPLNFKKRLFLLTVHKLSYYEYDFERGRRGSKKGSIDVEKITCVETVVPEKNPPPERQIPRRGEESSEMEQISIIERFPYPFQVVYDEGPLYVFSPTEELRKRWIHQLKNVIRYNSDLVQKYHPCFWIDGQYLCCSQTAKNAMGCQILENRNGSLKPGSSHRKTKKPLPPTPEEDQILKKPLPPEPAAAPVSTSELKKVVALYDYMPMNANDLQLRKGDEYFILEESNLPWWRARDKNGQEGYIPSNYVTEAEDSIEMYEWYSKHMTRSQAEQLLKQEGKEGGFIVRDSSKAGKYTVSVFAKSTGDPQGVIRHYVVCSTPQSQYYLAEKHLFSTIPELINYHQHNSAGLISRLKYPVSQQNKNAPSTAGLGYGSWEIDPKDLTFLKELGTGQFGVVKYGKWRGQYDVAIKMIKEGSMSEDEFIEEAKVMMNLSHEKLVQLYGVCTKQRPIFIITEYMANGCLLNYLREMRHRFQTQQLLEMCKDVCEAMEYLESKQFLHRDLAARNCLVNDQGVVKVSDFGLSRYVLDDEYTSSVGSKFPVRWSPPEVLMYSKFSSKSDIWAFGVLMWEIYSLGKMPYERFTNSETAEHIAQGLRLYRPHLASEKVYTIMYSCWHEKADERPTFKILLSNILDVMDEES
Target sequence in this assay (Q96SW2 whole entry partner): as the sequence (Q96SW2 whole entry) above

[3] = biological target: T1, Protein cereblon/Tyrosine-protein kinase BTK; test: PROTAC activity at BTK/CRBN protein protein interaction in human JeKo-1 cell assessed as degradation of BTK incubated for 17 hrs measured by Western blot analysis; assay type: cell-based; summary of the method: as §1
Target sequence in this assay (Q06187 whole entry): as the sequence (Q06187 whole entry) above
Target sequence in this assay (Q96SW2 whole entry): as the sequence (Q96SW2 whole entry) above

[4] = biological target: T1, Protein cereblon/Tyrosine-protein kinase BTK; test: PROTAC activity at BTK/CRBN protein protein interaction in human JeKo-1 cell assessed as degradation of BTK incubated for 17 hrs measured by Western blot analysis relative to control; assay type: cell-based; summary of the method: as §1
Target sequence in this assay (Q06187 2-659 limits assumed): as the sequence (Q06187 2-659 limits assumed) above
Target sequence in this assay (Q96SW2 whole entry partner): as the sequence (Q96SW2 whole entry) above

TMD8 = test: Cytotoxicity against human TMD8 cells incubated for 48 hrs by celltitre glo 2.0 assay; assay type: functional, cell-based; conditions: TMD8, 48 h
[5] = Cytotoxicity against human MINO cells incubated for 48 hrs by celltitre glo 2.0 assay; assay type: functional, cell-based
[6] = biological target: T2, Tyrosine-protein kinase BTK (Homo sapiens, UniProt Q06187); test: Potency index, ratio of test compound Kd to GDC-0853 Kd for full length BTK (unknown origin)
[7] = biological target: T2, Tyrosine-protein kinase BTK; test: Binding affinity to full length BTK (unknown origin) assessed as dissociation constant measured at 37 degree C by TR-FRET assay
[8] = biological target: T2, Tyrosine-protein kinase BTK; test: Inhibition of BTK in HEK293 cells using NanoGlo substrate incubated for 2 hrs by NanoBRET assay; assay type: cell-based
Protein cereblon = Protein cereblon (Homo sapiens, UniProt Q96SW2); test: Inhibition of CRBN in HEK293 cells using NanoGlo substrate incubated for 2 hrs by NanoBRET assay; assay type: cell-based
[9] = biological target: T1, Protein cereblon/Tyrosine-protein kinase BTK; test: PROTAC activity at Halo-tagged CRBN/NanoLuc fusion tagged BTK transfected in HEK293 cells assessed as degradation of BTK by measuring ternary complex formation using NanoGlo substrate preincubated with proteasome inhibitor MG-132 for 30 mins followed by compound and substrate addition incubated for 2.5 hrs measured by NANOBRET assay relative to 4-((2-((S)-4-(6-((2'-(7,7-Dimethyl-1-oxo-1,3,4,6,7,8-hexahydro-2H-cyclopenta[4,5]pyrrolo[1,2-a]pyrazin-2-yl)-3'-(hydroxymethyl)-1-methyl-6-oxo-1,6-dihydro-[3,4'-bipyridin]-5-yl)amino)pyridin-3-yl)-3-methylpiperazin-1-yl)-2-oxoethyl)amino)-2-(2,6-dioxopiperidin-3-yl)isoindoline-1,3-dione; assay type: cell-based; design: scale not given: the % may be the effect or the level left
Target sequence in this assay (Q06187 2-659 limits assumed): as the sequence (Q06187 2-659 limits assumed) above
Target sequence in this assay (Q96SW2 whole entry partner): as the sequence (Q96SW2 whole entry) above

[10] = biological target: von Hippel-Lindau disease tumor suppressor/Tyrosine-protein kinase BTK (Homo sapiens) (UniProt Q06187+P40337); test: PROTAC activity at BTK/VHL protein protein interaction in human Ramos cell assessed as degradation of BTK incubated less than 3000 nM for 17 hrs measured by Western blot analysis
Sequence of von Hippel-Lindau disease tumor suppressor/Tyrosine-protein kinase BTK (Homo sapiens) (P40337 whole entry partner): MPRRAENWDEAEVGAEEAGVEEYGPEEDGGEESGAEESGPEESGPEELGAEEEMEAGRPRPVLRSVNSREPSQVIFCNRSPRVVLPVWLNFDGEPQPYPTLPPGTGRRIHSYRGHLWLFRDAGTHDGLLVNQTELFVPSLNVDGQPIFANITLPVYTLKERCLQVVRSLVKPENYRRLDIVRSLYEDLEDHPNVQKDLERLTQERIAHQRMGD
Sequence of von Hippel-Lindau disease tumor suppressor/Tyrosine-protein kinase BTK (Homo sapiens) (Q06187 2-659 limits assumed): as the sequence (Q06187 2-659 limits assumed) above

T2 sequence (Q06187 whole entry): as the sequence (Q06187 whole entry) above
Sequence of Protein cereblon (Q96SW2 whole entry, the tested form may be a part): as the sequence (Q96SW2 whole entry) above

Row | Structure (SMILES) | DC50 [1] | Emax [2] | DC50 [3] | Emax [4] | IC50 (TMD8) | IC50 [5] | Ratio [6] | Kd [7] | IC50 [8] | IC50 (Protein cereblon) | Activity [9] | Activity [10]
1 | C[C@H]1CN(C(=O)CNc2ccc3c(c2)C(=O)N(C2CCC(=O)NC2=O)C3=O)CCN1c1ccc(Nc2cc(-c3ccnc(N4CCn5c(cc6c5CC(C)(C)C6)C4=O)c3CO)cn(C)c2=O)nc1 (stereo partly specified) | 0.9 nM | 97.3% | 0.8 nM | 97.6% | – | – | – | – | – | – | – | –
2 | C[C@H]1CN(C(=O)CCOCCOCCNc2cccc3c2C(=O)N(C2CCC(=O)NC2=O)C3=O)CCN1c1ccc(Nc2cc(-c3ccnc(N4CCn5c(cc6c5CC(C)(C)C6)C4=O)c3CO)cn(C)c2=O)nc1 (stereo partly specified) | 1.3 nM | 96.1% | 4.1 nM | 95.1% | – | – | – | – | – | – | – | –
3 | Nc1ncnc2c1c(-c1ccc(Oc3ccccc3)cc1)nn2C1CCN(CCOCCOCC(=O)Nc2ccc3c(c2)C(=O)N(C2CCC(=O)NC2=O)C3=O)CC1 (stereo unspecified) | – | – | – | – | 12 nM | 100 nM | – | – | – | – | – | –
4 | Cn1cc(-c2ccnc(N3CCn4c(cc5c4CC(C)(C)C5)C3=O)c2CO)cc(Nc2ccc(N3CCN(C(=O)CCCCCCOCCOCC(=O)Nc4cccc5c4C(=O)N(C4CCC(=O)NC4=O)C5=O)CC3)cn2)c1=O (stereo unspecified) | 4 nM | 98.3% | 7.2 nM | 98.8% | – | – | – | – | – | – | – | –
5 | C[C@H]1CN(C(=O)c2cccc3c2C(=O)N(C2CCC(=O)NC2=O)C3=O)CCN1c1ccc(Nc2cc(-c3ccnc(N4CCn5c(cc6c5CC(C)(C)C6)C4=O)c3CO)cn(C)c2=O)nc1 (stereo partly specified) | > 3000 nM | 30.1% | > 3000 nM | 30% | – | – | 3 | 0.86 nM | 320 nM | 7000 nM | 0% | –
6 | Cn1cc(-c2ccnc(N3CCn4c(cc5c4CC(C)(C)C5)C3=O)c2CO)cc(Nc2ccc(N3CCN(C(=O)CCCCCCNc4cccc5c4C(=O)N(C4CCC(=O)NC4=O)C5=O)CC3)cn2)c1=O (stereo unspecified) | 2 nM | 96.9% | 3.5 nM | 98% | – | – | – | – | – | – | – | –
7 | C[C@H]1CN(C(=O)CCCCCCNc2cccc3c2C(=O)N(C2CCC(=O)NC2=O)C3=O)CCN1c1ccc(Nc2cc(-c3ccnc(N4CCn5c(cc6c5CC(C)(C)C6)C4=O)c3CO)cn(C)c2=O)nc1 (stereo partly specified) | 3.2 nM | 95% | 3.3 nM | 97% | – | – | – | – | – | – | – | –
8 | C[C@H]1CN(C(=O)CCCCCCCCCCCNc2cccc3c2C(=O)N(C2CCC(=O)NC2=O)C3=O)CCN1c1ccc(Nc2cc(-c3ccnc(N4CCn5c(cc6c5CC(C)(C)C6)C4=O)c3CO)cn(C)c2=O)nc1 (stereo partly specified) | 113 nM | 89% | 348 nM | 89.8% | – | – | 300 | 107 nM | 3200 nM | 5000 nM | 75% | –
9 | Cc1ncsc1-c1ccc(CNC(=O)[C@@H]2C[C@@H](O)CN2C(=O)[C@@H](NC(=O)COCCOCCCCCCC(=O)N2CCN(c3ccc(Nc4cc(-c5ccnc(N6CCn7c(cc8c7CC(C)(C)C8)C6=O)c5CO)cn(C)c4=O)nc3)[C@@H](C)C2)C(C)(C)C)cc1 | – | – | – | – | – | – | – | – | – | – | – | inactive
